Data published in ChEMBL document CHEMBL1147117, “Novel synthetic antimicrobial peptides against Streptococcus mutans” (2007).
Where a SMILES comes first, the peptide text is derived from it.

Columns and labels:
Assay type in all cases: functional
[1] = system: Streptococcus mutans; assay: Antibacterial activity against Streptococcus mutans after 16 to 20 hrs
Outline: (§1)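 Broth microdilution in TH broth or Veillonella medium. Overnight cultures grown to OD600 0.75 to 0.8 were diluted to 1 x 10^5 CFU/ml. Peptide was serially diluted 1:2 from 500 or 512 µg/ml down to 1.95 or 2 µg/ml, with a methanol solvent control. Incubation was 16 to 20 h at 37°C, anaerobic, without shaking. MIC was read visually as the last clear well. Run in triplicate.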

[2] = system: Streptococcus mitis; assay: Antibacterial activity against Streptococcus mitis ATCC 903 after 16 to 20 hrs; outline: as §1
[3] = system: Veillonella atypica; assay: Antibacterial activity against Veillonella atypica PK1910 after 16 to 20 hrs; outline: as §1
[4] = system: Streptococcus gordonii; assay: Antibacterial activity against Streptococcus gordonii Challis DL1 after 16 to 20 hrs; outline: as §1
[5] = system: Streptococcus sanguinis; assay: Antibacterial activity against Streptococcus sanguinis NY101 after 16 to 20 hrs; outline: as §1
[6] = system: Lacticaseibacillus casei; assay: Antibacterial activity against Lactobacillus casei ATCC 4646 after 16 to 20 hrs; outline: as §1
[7] = system: Streptococcus mutans; assay: Bactericidal activity against Streptococcus mutans UA159 assessed as time required to kill 3 log10 of recoverable CFU/ml at 25 ug/ml relative to untreated control
Outline: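 Time-kill assay. Overnight UA159 cultures were diluted in medium to 0.5 x 10^6 to 1 x 10^6 CFU/ml and exposed to 25 µg/ml peptide. At each time point a 10-µl aliquot was diluted 1:50 into growth medium and plated on TH agar; whole 1-ml samples were plated when survivors were below 3,000 CFU/ml. TC is the time for survivors to fall 3 log10 below untreated CFU/ml. Repeated 3 to 5 times.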

Row | Compound | MIC [1] | other results
1 | Cl.N=C(N)NCCC[C@H](NC(=O)[C@H](CCCNC(=N)N)NC(=O)[C@@H](N)CCCNC(=N)N)C(=O)N[C@@H](CCCCN)C(=O)N[C@@H](Cc1c[nH]c2ccccc12)C(=O)N[C@@H](Cc1c[nH]c2ccccc12)C(=O)N[C@@H](CCCCN)C(=O)O (H-RRRKWWK-OH) | 125 µg/mL | –
2 | H-AQAAHQAAHAAHQF-NH2 | > 125 µg/mL | –
3 | H-AQAAKQAAKAAKQF-NH2 | > 125 µg/mL | –
4 | H-ATHLLHALQRF-NH2 | > 250 µg/mL | –
5 | H-FHYFWHWFHRF-NH2 | 125 µg/mL | –
6 | H-KLAENVKEILR-NH2 | > 250 µg/mL | –
7 | H-KLAQKVKRVLR-OH | > 125 µg/mL | –
8 | H-KLLQTFKQIFR-OH | > 250 µg/mL | –
9 | H-KLLQTFNQIFR-OH | > 125 µg/mL | –
10 | H-KLVEQLKEIFR-OH | > 250 µg/mL | –
11 | H-KLVQQLKNIFR-OH | > 125 µg/mL | –
12 | H-LYHFLHWFQRF-NH2 | 125 µg/mL | –
13 | H-RALHEAKEALK-OH | > 250 µg/mL | –
14 | H-RALKRIKHVLK-OH | > 125 µg/mL | –
15 | H-RILKELKNLFK-OH | > 250 µg/mL | –
16 | H-RRRKWWK-OH | 250 µg/mL | –

Row | Compound | MIC [1] | other results
17 | H-RRRRWWK-OH | 125 µg/mL | –
18 | H-RRWKRRK-OH | 500 µg/mL | –
19 | H-RRWWRRK-OH | 125 µg/mL | –
20 | H-RVLNQVKQILK-OH | > 125 µg/mL | –
21 | H-RVLQEIKQILK-OH | > 250 µg/mL | –
22 | H-RWRKRWK-OH | 125 µg/mL | –
23 | H-RWRWRWF-NH2 | 125 µg/mL | MIC [2]: 32 µg/mL; MIC [3]: 64 µg/mL; MIC [4]: 32 µg/mL; Time [7]: 220 min; MIC [5]: 32 µg/mL; MIC [6]: 32 µg/mL
24 | H-RWRWRWFPSGSPRWRWRWF-NH2 | 32 µg/mL | Time [7]: 270 min
25 | H-RWRWRWK-OH | 32 µg/mL | –
26 | H-RWRWRWR-OH | 32 µg/mL | –
27 | H-TILQSLKNIFK-OH | > 125 µg/mL | –
28 | H-VKNLAELVHRF-NH2 | > 250 µg/mL | –
29 | H-VKQLLKIFNRF-NH2 | 32 µg/mL | –
30 | H-YLFQTWQHLFR-OH | > 125 µg/mL | –
31 | H-YLLTEFQHLFK-OH | > 125 µg/mL | –

Continued, in another order:

Row | MIC [1] | Compound | other results
32 | 16 µg/mL | H-AKRLLKVLKRF-NH2 | –
33 | 8 µg/mL | H-FKKFWKWFRRF-NH2 | MIC [2]: 32 µg/mL; MIC [3]: 16 µg/mL; MIC [4]: 32 µg/mL; MIC [5]: 32 µg/mL; MIC [6]: 32 µg/mL
34 | 16 µg/mL | H-FKKFWKWFRRFGGGRWRRLLKKLHHLLH-NH2 | –
35 | 4 µg/mL | H-FKKFWKWFRRFGGGRWRWRWF-NH2 | MIC [2]: 64 µg/mL; MIC [3]: 8 µg/mL; MIC [4]: 32 µg/mL; MIC [5]: 16 µg/mL; MIC [6]: 8 µg/mL
36 | 24 µg/mL | H-FKTFLKWLHRF-NH2 | –
37 | 16 µg/mL | H-FKTFLQWLHRF-NH2 | –
38 | 24 µg/mL | H-IKQLLHFFQRF-NH2 | MIC [2]: 64 µg/mL; MIC [3]: 64 µg/mL; MIC [4]: 32 µg/mL; MIC [5]: 64 µg/mL; MIC [6]: 32 µg/mL
39 | 16 µg/mL | H-IKQLLHFFQRFGGGRWRRLLKKLHHLLH-NH2 | –
40 | 4 µg/mL | H-IKQLLHFFQRFGGGRWRWRWF-NH2 | MIC [2]: 64 µg/mL; MIC [3]: 8 µg/mL; MIC [4]: 32 µg/mL; MIC [5]: 16 µg/mL; MIC [6]: 16 µg/mL
41 | 32 µg/mL | H-IKTLLHFFQRF-NH2 | –
42 | 31.2 µg/mL | H-KLFKRWKHLFR-OH | –
43 | 8 µg/mL | H-KLKKLLKHLHHLLH-NH2 | –
44 | 8 µg/mL | H-KLKKLLKKLKKLLK-OH | –
45 | 8 µg/mL | H-KLKKLLKRWRRWWR-OH | –
46 | 8 µg/mL | H-LKLLKKLLKLLKKF-NH2 | –
47 | 32 µg/mL | H-LKQFVHFIHRF-NH2 | –
48 | 24 µg/mL | H-LKQFVKFIHRF-NH2 | –
49 | 8 µg/mL | H-LKRFLKWFKRF-NH2 | MIC [2]: 64 µg/mL; MIC [3]: 32 µg/mL; MIC [4]: 32 µg/mL; MIC [5]: 16 µg/mL; MIC [6]: 16 µg/mL
50 | 4 µg/mL | H-LKRFLKWFKRFGGGRWRWRWF-NH2 | MIC [2]: 64 µg/mL; MIC [3]: 8 µg/mL; MIC [4]: 64 µg/mL; MIC [5]: 16 µg/mL; MIC [6]: 16 µg/mL
51 | 8 µg/mL | H-LQLLKQLLKLLKQF-NH2 | –
52 | 31.2 µg/mL | H-RLLKRFKHLFK-OH | –
53 | 31.2 µg/mL | H-RRRFWWR-OH | –

Row | MIC [1] | Compound | other results
54 | 16 µg/mL | H-RRRRWWW-OH | –
55 | 4 µg/mL | H-RRRWWWF-NH2 | MIC [2]: 32 µg/mL; MIC [3]: 64 µg/mL; MIC [4]: 32 µg/mL; Time [7]: 220 min; MIC [5]: 16 µg/mL; MIC [6]: 16 µg/mL
56 | 32 µg/mL | H-RRRWWWFASASARRRWWWF-NH2 | Time [7]: 480 min
57 | 16 µg/mL | H-RRRWWWFGGGRRRWWWF-NH2 | Time [7]: 270 min
58 | 32 µg/mL | H-RRRWWWFPSGSPRRRWWWF-NH2 | Time [7]: 420 min
59 | 16 µg/mL | H-RRRWWWFRRRWWWF-NH2 | Time [7]: 60 min
60 | 31.2 µg/mL | H-RRRWWWK-OH | –
61 | 32 µg/mL | H-RRRWWWR-OH | –
62 | 4 µg/mL | H-RRWWRRF-NH2 | –
63 | 16 µg/mL | H-RRWWRRW-OH | –
64 | 8 µg/mL | H-RWRRLLKKLHHLLH-NH2 | MIC [2]: 32 µg/mL; MIC [3]: 4 µg/mL; MIC [4]: 16 µg/mL; MIC [5]: 16 µg/mL; MIC [6]: 16 µg/mL
65 | 4 µg/mL | H-RWRRLLKKLHHLLHGGGFKKFWKWFRRF-NH2 | MIC [2]: 32 µg/mL; MIC [3]: 8 µg/mL; MIC [4]: 16 µg/mL; MIC [5]: 16 µg/mL; MIC [6]: 8 µg/mL
66 | 16 µg/mL | H-RWRRLLKKLHHLLHGGGIKQLLHFFQRF-NH2 | –
67 | 8 µg/mL | H-RWRRWWRHFHHFFH-NH2 | –
68 | 16 µg/mL | H-RWRWRWFASASARWRWRWF-NH2 | Time [7]: 45 min
69 | 4 µg/mL | H-RWRWRWFGGGFKKFWKWFRRF-NH2 | MIC [2]: 64 µg/mL; MIC [3]: 8 µg/mL; MIC [4]: 16 µg/mL; MIC [5]: 8 µg/mL; MIC [6]: 8 µg/mL
70 | 8 µg/mL | H-RWRWRWFGGGIKQLLHFFQWRF-NH2 | –
71 | 8 µg/mL | H-RWRWRWFGGGLKRFLKWFKRF-NH2 | MIC [2]: 64 µg/mL; MIC [3]: 16 µg/mL; MIC [4]: 32 µg/mL; MIC [5]: 16 µg/mL; MIC [6]: 8 µg/mL
72 | 16 µg/mL | H-RWRWRWFGGGRWRWRWF-NH2 | Time [7]: 90 min
73 | 16 µg/mL | H-RWRWRWFRWRWRWF-NH2 | Time [7]: 50 min
74 | 16 µg/mL | H-VKKLAKLVRRF-NH2 | –
75 | 31.2 µg/mL | H-VKTLLHIFQRF-NH2 | –
